{
  "source": "ChEMBL document CHEMBL1157098",
  "about": "“AMP-activated protein kinase (AMPK) activation by benzofurans and coumestans isolated from Erythrina abyssinica” (J Nat Prod, 2010)",
  "format_in_all_cases": "cell-based",
  "key": {"[1]": {"molecular_target": "5'-AMP-activated protein kinase catalytic subunit alpha-1 (Mus musculus) (UniProt Q5EG47)", "sequence (Q5EG47 whole entry)": "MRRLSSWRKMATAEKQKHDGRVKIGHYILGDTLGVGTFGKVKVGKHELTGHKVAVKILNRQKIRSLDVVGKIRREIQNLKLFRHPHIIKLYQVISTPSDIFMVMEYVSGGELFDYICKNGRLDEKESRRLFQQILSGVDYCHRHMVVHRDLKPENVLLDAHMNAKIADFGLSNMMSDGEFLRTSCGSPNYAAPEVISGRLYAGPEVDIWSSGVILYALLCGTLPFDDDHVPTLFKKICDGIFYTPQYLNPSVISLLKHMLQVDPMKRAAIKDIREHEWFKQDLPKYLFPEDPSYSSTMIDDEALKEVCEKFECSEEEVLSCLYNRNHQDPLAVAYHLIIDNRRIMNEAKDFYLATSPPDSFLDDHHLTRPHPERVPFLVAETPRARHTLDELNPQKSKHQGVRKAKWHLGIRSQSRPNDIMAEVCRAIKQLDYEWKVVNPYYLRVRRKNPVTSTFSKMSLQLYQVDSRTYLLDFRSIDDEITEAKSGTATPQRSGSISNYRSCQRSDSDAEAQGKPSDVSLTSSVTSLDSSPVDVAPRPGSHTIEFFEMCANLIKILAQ", "assay": "Activation of AMPKalpha in differentiated mouse C2C12 cells assessed as phosphorylated-ACC level at 10 uM after 30 mins by Western blot analysis relative to control", "summary_of_the_method": "(§1)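 C2C12 myoblasts seeded at 10^5 cells/well and differentiated at confluence in DMEM with 5% horse serum, medium changed every 48 h until myotubes formed. Myotubes exposed to compounds for 30 min, lysed in EBC buffer (50 mM Tris-HCl pH 7.6, 120 mM NaCl, 1 mM EDTA, 0.5% NP-40, 50 mM NaF). About 30 µg protein immunoblotted for phospho-AMPKα Thr172, phospho-ACC Ser79, total AMPK, β-actin.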"}, "[2]": {"molecular_target": "5'-AMP-activated protein kinase catalytic subunit alpha-1 (Mus musculus) (UniProt Q5EG47)", "assay": "Activation of AMPKalpha in differentiated mouse C2C12 cells assessed as change in AMPK level at 10 uM after 30 mins by Western blot analysis relative to control", "summary_of_the_method": "as §1"}, "[3]": {"molecular_target": "5'-AMP-activated protein kinase catalytic subunit alpha-1 (Mus musculus) (UniProt Q5EG47)", "assay": "Activation of AMPKalpha in differentiated mouse C2C12 cells assessed as phosphorylated-AMPK level at 10 uM after 30 mins by Western blot analysis relative to control", "summary_of_the_method": "as §1"}},
  "note": "Calls of active or inactive are those of the source. The rule behind the calls is not given here.",
  "data": [
    {"compound": "COc1cc([C@@H]2COc3cc(O)ccc32)c(OC)cc1O", "values": [
      {"measurement": "Activity", "setting": "[1]", "value": "inactive"},
      {"measurement": "Activity", "setting": "[2]", "value": "inactive"},
      {"measurement": "Activity", "setting": "[3]", "value": "inactive"}
    ]},
    {"compound": "COc1ccc2c(C=O)c(-c3ccc(O)cc3O)oc2c1CC=C(C)C", "values": [
      {"measurement": "Activity", "setting": "[1]", "value": "Active"},
      {"measurement": "Activity", "setting": "[2]", "value": "inactive"},
      {"measurement": "Activity", "setting": "[3]", "value": "Active"}
    ]},
    {"compound": "COc1cc(C2(C=O)COc3cc(O)ccc32)c(OC)cc1O", "note": "(stereo not drawn)", "values": [
      {"measurement": "Activity", "setting": "[1]", "value": "inactive"},
      {"measurement": "Activity", "setting": "[2]", "value": "inactive"},
      {"measurement": "Activity", "setting": "[3]", "value": "inactive"}
    ]},
    {"compound": "CC(C)=CCc1cc(-c2oc3c(CC=C(C)C)c(O)ccc3c2C(=O)O)c(O)cc1O", "values": [
      {"measurement": "Activity", "setting": "[1]", "value": "Active"},
      {"measurement": "Activity", "setting": "[2]", "value": "inactive"}
    ]},
    {"compound": "CC(C)=CCc1c(O)ccc2c1oc1c3ccc(O)cc3oc(=O)c21", "values": [
      {"measurement": "Activity", "setting": "[1]", "value": "Active"},
      {"measurement": "Activity", "setting": "[2]", "value": "inactive"},
      {"measurement": "Activity", "setting": "[3]", "value": "Active"}
    ]},
    {"compound": "CC(C)=CCc1cc(-c2oc3c(CC=C(C)C)c(O)ccc3c2C=O)c(O)cc1O", "values": [
      {"measurement": "Activity", "setting": "[1]", "value": "inactive"},
      {"measurement": "Activity", "setting": "[2]", "value": "inactive"},
      {"measurement": "Activity", "setting": "[3]", "value": "inactive"}
    ]},
    {"compound": "CC(C)=CCc1cc2c(cc1O)oc(=O)c1c3ccc(O)c(CC=C(C)C)c3oc21", "values": [
      {"measurement": "Activity", "setting": "[1]", "value": "Active"},
      {"measurement": "Activity", "setting": "[2]", "value": "inactive"},
      {"measurement": "Activity", "setting": "[3]", "value": "Active"}
    ]},
    {"compound": "COc1ccc2c(oc3c4ccc(O)cc4oc(=O)c23)c1CC=C(C)C", "values": [
      {"measurement": "Activity", "setting": "[1]", "value": "Active"},
      {"measurement": "Activity", "setting": "[2]", "value": "inactive"},
      {"measurement": "Activity", "setting": "[3]", "value": "Active"}
    ]}
  ]
}
